Measured values published in ChEMBL document CHEMBL3627648, “Synthesis and biochemical evaluation of benzoylbenzophenone thiosemicarbazone analogues as potent and selective inhibitors of cathepsin L” (Bioorg Med Chem, 2015).
Activity calls are given as the source filed them. No cut-off for these calls is given here.

Experiments:
[1] = molecular target: T1, Procathepsin L (Homo sapiens, UniProt P07711); experiment: Inhibition of human liver cathepsin L using Z-FR-AMC as substrate measured every 15 sec for 5 mins by fluorescence assay
Target sequence in this assay (P07711 whole entry): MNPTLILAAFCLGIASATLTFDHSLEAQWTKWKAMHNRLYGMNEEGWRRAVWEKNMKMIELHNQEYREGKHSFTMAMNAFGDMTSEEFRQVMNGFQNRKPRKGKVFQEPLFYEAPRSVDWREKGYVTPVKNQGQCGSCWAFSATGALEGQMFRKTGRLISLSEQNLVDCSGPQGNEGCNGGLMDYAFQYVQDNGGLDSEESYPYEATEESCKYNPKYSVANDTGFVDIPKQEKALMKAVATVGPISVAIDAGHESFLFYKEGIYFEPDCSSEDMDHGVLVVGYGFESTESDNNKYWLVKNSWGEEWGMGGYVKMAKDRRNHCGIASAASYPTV

[2] = molecular target: Cathepsin B (Homo sapiens, UniProt P07858); experiment: Inhibition of human liver cathepsin B using Z-RR-AMC as substrate after 5 mins by fluorescence assay
Method in brief: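 Human liver cathepsin B (1 nM) was pre-incubated 5 min at 37 °C with inhibitor (final 10 µM to 10 pM). Substrate was 60 µM Z-RR-AMC in 120 mM sodium potassium phosphate pH 6.0 with 1 mM EDTA, 3 mM DTT, 0.01% Brij 35 and 2% DMSO. AMC fluorescence (ex 355/em 460 nm) was read for 5 min at 37 °C.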

[3] = system: HUVEC; experiment: Cytotoxicity against HUVEC cells after 48 hrs by SRB assay; format: cell-based; conditions: human
Method in brief: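 SRB growth assay: HUVECs (pooled donors, passage ≤5) plated at 9,000 cells/well for 24 h, then exposed to ten-fold serial dilutions for 48 h. Cells were TCA-fixed and stained with 0.4% SRB, and absorbance read at 540 nm normalised to 630 nm.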

[4] = system: MDA-MB-231; experiment: Antimigrative activity in human MDA-MB-231 cells at 25 uM after 24 hrs by inverted microscopic analysis; format: functional; conditions: MDA-MB-231, 24 h
Method in brief: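 Transwell migration of MDA-MB-231 cells, run as for invasion but on 8 µm pore inserts without Matrigel. Each insert held 50,000 cells in DMEM with 25 µM compound and 2% DMSO, with 10% FBS DMEM below. After 24 h at 37 °C, cells were fixed, stained and counted by microscope. Values were normalised to the DMSO vehicle; triplicate.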

[5] = system: MDA-MB-231; experiment: Antiinvasive activity in human MDA-MB-231 cells at 25 uM after 24 hrs by inverted microscopic analysis; format: functional; conditions: for inhibition at 25 µM: MDA-MB-231, 24 h
Method in brief: (§1)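 MDA-MB-231 cells at 80% confluence, 50,000 per Matrigel-coated insert (8 µm PET membrane) in DMEM with 10 or 25 µM compound and 2% DMSO. The lower chamber held DMEM with 10% FBS as chemoattractant. After 24 h at 37 °C in 5% CO2, invaded cells were methanol-fixed, Diff-stained and counted by hand in ten fields at 40x. Values were normalised to the 2% DMSO vehicle; triplicate.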

[6] = system: MDA-MB-231; experiment: Antiinvasive activity in human MDA-MB-231 cells at 10 uM after 24 hrs by inverted microscopic analysis; format: functional; conditions: MDA-MB-231, 24 h; method in brief: as §1
[7] = Antiinvasive activity in human PC3-ML cells at 5 uM after 24 hrs by microscopic analysis; format: functional
Method in brief: (§2)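 PC-3ML cells, a metastatic PC-3 subline, were seeded in serum-free medium into Matrigel-coated invasion inserts, with 10% FBS medium in the bottom chamber. At 24 h, cells that reached the membrane underside were stained and counted by microscope. Mean and standard error come from 3-5 independent experiments.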

[8] = Antiinvasive activity in human PC3-ML cells at 1 uM after 24 hrs by microscopic analysis; format: functional; method in brief: as §2
[9] = Antiinvasive activity in human PC3-ML cells at 25 uM after 24 hrs by microscopic analysis; format: functional; method in brief: as §2
[10] = Antiinvasive activity in human PC3-ML cells at 10 uM after 24 hrs by microscopic analysis; format: functional; method in brief: as §2
[11] = Antitumor activity against C3H mouse derived mammary cancer cells implanted in CDF1 mouse assessed as time taken for tumors to reach 500 mm'3 at 20 mg/kg, ip administered 5 consecutive days starting either on day of tumor implantation or when tumors reached 200 mm'3 (reference value: 20.1 +/- 0.6 days); format: functional, Cancer cell lines
Method in brief: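 Female CDF1 mice, 10-14 weeks old, had minced C3H mammary carcinoma tissue (5-10 µl) implanted in the right rear foot. Dosing was 20 mg/kg i.p. at 0.02 ml/g, dissolved in Tween80 and diluted to 10% with saline, given daily for 5 days. Tumour volume was followed daily to find days to reach 500 mm3. Groups had 5-8 mice; mean ±1 S.E.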

[12] = system: Mus musculus; experiment: Toxicity in C3H mouse derived mammary cancer cells implanted CDF1 mouse assessed as drug tolerability at 20 mg/kg, ip administered 5 consecutive days starting either on day of tumor implantation or when tumors reached 200 mm'3; format: organism-based, Cancer cell lines; conditions: in vivo
[13] = molecular target: T1, Procathepsin L; experiment: Inhibition of human liver cathepsin L using Z-FR-AMC as substrate at 10000 nM measured every 15 sec for 5 mins by fluorescence assay
Method in brief: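 Human liver cathepsin L (1 nM) was pre-incubated 5 min at 25 °C with 10 µM inhibitor or vehicle. Substrate was 50 µM Z-FR-AMC in 100 mM NaOAc pH 5.5 with 1 mM EDTA, 3 mM DTT, 0.01% Brij 35 and 2% DMSO.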
Target sequence in this assay (P07711 114-333 limits assumed): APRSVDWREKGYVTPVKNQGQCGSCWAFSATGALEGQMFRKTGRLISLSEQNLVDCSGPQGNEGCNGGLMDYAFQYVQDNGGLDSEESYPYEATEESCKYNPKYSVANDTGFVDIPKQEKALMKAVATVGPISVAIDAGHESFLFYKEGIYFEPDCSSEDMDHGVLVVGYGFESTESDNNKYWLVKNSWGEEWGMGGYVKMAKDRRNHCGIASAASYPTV

| Structure (SMILES) | IC50 [1] [nM] | IC50 [2] [µM] | GI50 [3] [µM] | other results |
| --- | --- | --- | --- | --- |
| CC(C)Oc1ccc(C(=O)c2cccc(/C(=N/NC(N)=S)c3ccc(OC(C)C)cc3)c2)cc1 | > 10000 | > 10 | – | – |
| NC(=S)N/N=C(\c1ccccc1)c1cccc(C(O)c2ccccc2)c1 (stereo not given) | 23.8 | > 10 | – | – |
| NC(=S)N/N=C(\c1cccc(O)c1)c1cc(Br)cc(C(=O)c2cccc(O)c2)c1 | 71.6 | > 10 | 13.3 | – |
| NC(=S)N/N=C(\c1ccc(F)cc1)c1cccc(C(=O)c2ccc(F)cc2)c1 | 14.4 | > 10 | > 126 | inhibition at 25 µM [4]: > 50%; inhibition at 25 µM [5]: 60%; inhibition at 10 µM [6]: 15%; inhibition at 5 µM [7]: 92%; inhibition at 1 µM [8]: 59% |
| NC(=S)N/N=C(\c1ccccc1)c1cccc(C(=O)c2ccccc2)c1 | 9.85 | > 10 | 53.3 | inhibition at 25 µM [4]: 80%; inhibition at 25 µM [5]: 30%; inhibition at 25 µM [9]: 53%; inhibition at 10 µM [10]: 37%; Time [11]: 22.1 days; Activity [12]: Non-toxic |
| NC(=S)N/N=C(\c1ccc(Br)cc1)c1cccc(/C(=N/NC(N)=S)c2ccc(Br)cc2)c1 | > 10000 | > 10 | – | – |
| NC(=S)N/N=C(\c1cccc(Br)c1)c1cc(O)cc(C(=O)c2cccc(Br)c2)c1 | 10000 | > 10 | – | inhibition [13]: 56.9% |
| CC(=O)O[C@H]1C(=O)[C@@]2(C)[C@H]([C@H](OC(=O)c3ccccc3)[C@]3(O)C[C@H](OC(=O)[C@H](O)[C@@H](NC(=O)c4ccccc4)c4ccccc4)C(C)=C1C3(C)C)[C@]1(OC(C)=O)CO[C@@H]1C[C@@H]2O [PACLITAXEL] | – | – | 0.00148 | – |
| NC(=S)N/N=C(\c1cc(Br)cc(C(=O)c2ccccc2F)c1)c1ccccc1F | 8.12 | > 10 | > 85.9 | inhibition at 25 µM [4]: > 50%; inhibition [5]: Active; inhibition at 10 µM [6]: 70% |
| NC(=S)N/N=C(\c1ccc(Br)cc1)c1cccc(C(=O)c2ccc(Br)cc2)c1 | 1520 | > 10 | – | – |
| NC(=S)N/N=C(\c1ccccc1)c1cc(C(=O)c2ccccc2)cc(C(=O)c2ccccc2)c1 | 56 | > 10 | – | – |
| NC(=S)N/N=C(\c1cccc(Br)c1)c1cc(Br)cc(C(=O)c2cccc(Br)c2)c1 | 10300 | > 10 | – | – |
| COc1ccc(C(=O)c2cccc(/C(=N/NC(N)=S)c3ccc(OC)cc3)c2)cc1 | 5120 | > 10 | – | – |
| Cc1cccc(C(=O)c2cccc(/C(=N/NC(N)=S)c3cccc(C)c3)c2)c1 | 654 | > 10 | – | – |
| NC(=S)N/N=C(\c1ccc(O)cc1)c1cccc(C(=O)c2ccc(O)cc2)c1 | 340 | > 10 | – | – |
| COc1cccc2c1C(=O)c1c(O)c3c(c(O)c1C2=O)C[C@@](O)(C(=O)CO)C[C@@H]3O[C@H]1C[C@H](N)[C@H](O)[C@H](C)O1 [DOXORUBICIN] | – | – | 0.0268 | – |
| CC(C)C[C@H](NC(=O)[C@@H]1O[C@H]1C(=O)O)C(=O)NCCCCN=C(N)N | – | – | – | inhibition at 10 µM [6]: 60% |
